Common to all, as to type: functional, cell-based
Experiment [1] has as its system A549. Kind of experiment: Cytotoxicity against human A549 cells after 48 hrs by sulforhodamine B assay. Conditions: A549, 48 h. The method in brief: (§1)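 SRB assay, done in triplicate on each cell line across 1.56–50 µg/mL; IC50 determined per cell line. Lines are A549 (human lung cancer), B16F10 (mouse melanoma), HCT-15 (human colon), SKOV3 (human ovary) and SKMel2 (human skin).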
Background: In SRB staining, fixed cells bind dye roughly in proportion to their protein.

A further experiment relates to B16-F10. Kind of experiment: Cytotoxicity against mouse B16F10 cells after 48 hrs by sulforhodamine B assay. Conditions: B16-F10, 48 h. The method in brief:
as §1

The test system of a further experiment is HCT-15. In words: Cytotoxicity against human HCT15 cells after 48 hrs by sulforhodamine B assay. Conditions: HCT-15, 48 h. The method in brief: as §1
The test system of another experiment is SK-OV-3. Kind of experiment: Cytotoxicity against human SKOV3 cells after 48 hrs by sulforhodamine B assay. Conditions: SK-OV-3, 48 h. The method in brief: as §1
The subject of another experiment is SK-MEL-2. In words: Cytotoxicity against human SK-MEL-2 cells after 48 hrs by sulforhodamine B assay. The note with it: SK-MEL-2, 48 h. The method in brief:
as §1

Experiment [2] has as its system A549. Kind of experiment: Induction of microtubule disruption in human A549 cells at IC50 after 48 hrs by immunocytochemical analysis.
The subject of experiment [3] is A549. In words: Induction of actin disruption in human A549 cells at IC50 after 48 hrs by immunocytochemical analysis.
Experiment [4] has as its system A549. In words: Induction of nucleus disruption in human A549 cells at IC50 after 48 hrs by immunocytochemical analysis.

The source made the active and inactive calls. The rule behind the calls is not given here. Some results are limits rather than exact numbers.

The term IC50 denotes the midpoint of a concentration-inhibition curve. A low value points to greater potency in that assay.

Regarding `COc1cc(CC(=O)OC[C@H](Cc2ccc(O)c(OC)c2)[C@H](CO)Cc2ccc(O)c(OC)c2)ccc1O` (racemic), the IC50 in the experiment on A549 [1] is 65.3 µM; in the experiment with B16-F10, 71.8 µM; with HCT-15 it was 52.2 µM; in the experiment on SK-OV-3 it was over 76 µM; in the experiment on SK-MEL-2, over 76 µM.
For `COc1cc(CC(=O)OC[C@H](Cc2ccc(O)c(OC)c2)[C@H](COC(=O)Cc2ccc(O)c(OC)c2)Cc2ccc(O)c(OC)c2)ccc1O` (racemic), the IC50 with A549 [1] is 17.5 µM; in the experiment on B16-F10 it was 13.3 µM; with HCT-15, 15.9 µM; in the experiment on SK-OV-3 it was 30.8 µM; in the experiment with SK-MEL-2, 14.2 µM. The outcome in the experiment with A549 [2] and in the experiment with A549 [3] was Active. Also, the result in the experiment on A549 [4] was inactive.
Regarding `COc1cc(CCC(=O)OC[C@H](Cc2ccc(O)c(OC)c2)[C@H](CO)Cc2ccc(O)c(OC)c2)ccc1O` (racemic), the IC50 in the experiment on A549 [1] was 65.7 µM; in the experiment on B16-F10, 68.4 µM; in the experiment on HCT-15 it was 49.6 µM; with SK-OV-3, over 74 µM; in the experiment with SK-MEL-2, 64 µM.
Take `COc1cc(CCC(=O)OC[C@H](Cc2ccc(O)c(OC)c2)[C@H](COC(=O)CCc2ccc(O)c(OC)c2)Cc2ccc(O)c(OC)c2)ccc1O` (racemic): the IC50 is 12.1 µM in the experiment on A549 [1]; 12.8 µM in the experiment with B16-F10; 10 µM in the experiment on HCT-15; 35.9 µM with SK-OV-3; 10.3 µM with SK-MEL-2. Further, the result in the experiment with A549 [2] and in the experiment with A549 [3] was Active. Also, in the experiment with A549 [4], the outcome was inactive.
For `COc1cc(/C=C/C(=O)OC[C@H](Cc2ccc(O)c(OC)c2)[C@H](COC(=O)/C=C/c2ccc(O)c(OC)c2)Cc2ccc(O)c(OC)c2)ccc1O` (racemic), the concentration for half-maximal inhibition (IC50) turned out to be 7.1 µM in the experiment with A549 [1]; 9.8 µM in the experiment on B16-F10; 8.3 µM with HCT-15; 21.7 µM in the experiment on SK-OV-3; 8.3 µM in the experiment on SK-MEL-2. Besides, the outcome with A549 [2] and with A549 [3] was Active. Besides, the outcome in the experiment on A549 [4] was inactive.
With `COc1cc(C[C@@H](CO)[C@H](CO)Cc2ccc(O)c(OC)c2)ccc1O` (racemic) [(+)-SECOISOLARICIRESINOL], the IC50 in the experiment with A549 [1], in the experiment with B16-F10, in the experiment with HCT-15, in the experiment with SK-OV-3 and with SK-MEL-2 was over 110 µM in each case.
Take `COc1cc(/C=C/C(=O)OC[C@H](Cc2ccc(O)c(OC)c2)[C@H](CO)Cc2ccc(O)c(OC)c2)ccc1O` (racemic) [HANULTARIN]: the IC50 in the experiment on A549 [1] stood at 29.5 µM; in the experiment with B16-F10 it was 21.4 µM; in the experiment on HCT-15 it was 29.3 µM; in the experiment with SK-OV-3, 63.9 µM; in the experiment on SK-MEL-2, 17.3 µM. For the same compound, the result in the experiment on A549 [2] and in the experiment with A549 [3] was Active. In addition, the outcome in the experiment on A549 [4] was inactive.

The record behind these values is ChEMBL document CHEMBL1909510, “Synthesis and evaluation of cytotoxic effects of hanultarin and its derivatives” (Bioorg Med Chem Lett, 2011).
